Measurements reported in ChEMBL document CHEMBL1136843, “N-Benzyl-1-heteroaryl-3-(trifluoromethyl)-1H-pyrazole-5-carboxamides as inhibitors of co-activator associated arginine methyltransferase 1 (CARM1)” (Bioorg Med Chem Lett, 2009).
Activity calls are given as the source filed them. No cut-off for these calls is given here.

Key:
[1] = system: T47D; assay: Growth inhibition of human estrogen-dependent T47D cells after 72 hrs; format: functional, cell-based
Outline: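 T47D breast ductal carcinoma cells stimulated with estradiol and counted after 72 h; tamoxifen as positive control.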

[2] = target: Protein arginine N-methyltransferase 1 (Homo sapiens, UniProt Q99873); assay: Inhibition of PRMT1
[3] = target: T1, Androgen receptor (Homo sapiens, UniProt P10275); assay: Antiandrogenic activity in human MDA-MB-453 cells expressing androgen receptor assessed as inhibition of DHT-induced androgen-dependent transcription by luciferase reporter gene assay; format: cell-based
T1 sequence (P10275 whole entry): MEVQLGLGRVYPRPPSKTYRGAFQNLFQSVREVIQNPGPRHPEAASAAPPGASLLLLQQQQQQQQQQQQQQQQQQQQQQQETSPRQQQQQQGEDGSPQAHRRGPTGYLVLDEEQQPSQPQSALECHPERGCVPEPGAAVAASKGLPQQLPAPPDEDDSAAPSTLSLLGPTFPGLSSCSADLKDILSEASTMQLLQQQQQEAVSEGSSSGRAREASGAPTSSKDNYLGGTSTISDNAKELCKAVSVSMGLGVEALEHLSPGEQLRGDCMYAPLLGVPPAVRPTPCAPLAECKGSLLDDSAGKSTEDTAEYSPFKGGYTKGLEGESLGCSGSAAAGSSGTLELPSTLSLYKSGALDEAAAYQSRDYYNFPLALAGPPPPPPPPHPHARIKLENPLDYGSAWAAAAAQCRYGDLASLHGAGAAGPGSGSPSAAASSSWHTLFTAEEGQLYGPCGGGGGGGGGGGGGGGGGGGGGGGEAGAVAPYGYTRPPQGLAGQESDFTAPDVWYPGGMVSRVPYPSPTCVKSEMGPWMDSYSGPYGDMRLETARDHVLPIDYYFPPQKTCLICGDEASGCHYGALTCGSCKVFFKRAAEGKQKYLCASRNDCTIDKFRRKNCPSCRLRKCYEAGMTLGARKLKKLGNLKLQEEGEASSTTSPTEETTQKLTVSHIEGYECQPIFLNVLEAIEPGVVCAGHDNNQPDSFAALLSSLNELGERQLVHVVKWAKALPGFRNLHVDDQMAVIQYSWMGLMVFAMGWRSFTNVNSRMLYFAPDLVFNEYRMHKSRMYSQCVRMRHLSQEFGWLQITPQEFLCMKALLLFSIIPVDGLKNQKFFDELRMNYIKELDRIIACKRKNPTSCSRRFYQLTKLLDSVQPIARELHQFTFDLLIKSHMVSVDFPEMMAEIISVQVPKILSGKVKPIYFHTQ

[4] = target: T2, Histone-arginine methyltransferase CARM1 (Mus musculus) (UniProt Q9WVG6); assay: Inhibition of mouse recombinant CARM1 assessed as inhibition of histone H3 methylation at 5 uM after 48 hrs by cell based assay
T2 sequence (whole entry): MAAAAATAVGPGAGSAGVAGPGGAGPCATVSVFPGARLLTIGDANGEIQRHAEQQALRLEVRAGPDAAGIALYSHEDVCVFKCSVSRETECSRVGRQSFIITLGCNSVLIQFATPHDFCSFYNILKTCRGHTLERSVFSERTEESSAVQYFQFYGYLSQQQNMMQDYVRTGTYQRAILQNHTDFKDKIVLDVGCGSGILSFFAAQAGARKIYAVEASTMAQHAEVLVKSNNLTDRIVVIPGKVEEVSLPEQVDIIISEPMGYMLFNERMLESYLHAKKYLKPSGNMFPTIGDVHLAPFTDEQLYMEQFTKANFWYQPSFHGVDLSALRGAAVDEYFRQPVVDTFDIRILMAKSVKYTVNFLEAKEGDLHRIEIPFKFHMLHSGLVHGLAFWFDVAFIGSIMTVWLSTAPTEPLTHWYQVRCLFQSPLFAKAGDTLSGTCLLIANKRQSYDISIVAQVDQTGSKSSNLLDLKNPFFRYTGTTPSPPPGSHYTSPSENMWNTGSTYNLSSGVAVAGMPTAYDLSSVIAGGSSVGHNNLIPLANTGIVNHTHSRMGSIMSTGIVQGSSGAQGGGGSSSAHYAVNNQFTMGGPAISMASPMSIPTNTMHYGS
Outline: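 Cell-based readout of histone H3 arginine 26 methylation, a CARM1 target site, in two different cell lines treated with compound up to […] for 48 h.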

[5] = target: T3, Histone-arginine methyltransferase CARM1 (Mus musculus, UniProt Q9WVG6); assay: Inhibition of mouse recombinant his-tagged CARM1 expressed in Sf9 cells by histone methyltransferase assay
T3 sequence (Q9WVG6 whole entry): T2 sequence (whole entry)
Outline: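 Recombinant CARM1 diluted in Tris–HCl pH 9 and pre-incubated with compound for 10 min at rt. Histone H3 substrate plus SAM containing 20% [3H]SAM then added and incubated 15 min at 30 °C. Reaction quenched with SAH, spotted onto P30 filtermat with wax scintillant, and incorporated radioactivity counted.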

[6] = target: T4, Estrogen receptor (Homo sapiens, UniProt P03372); assay: Antiestrogenic activity in human T47D cells expressing estrogen receptor assessed as estrogen-dependent transcription by luciferase reporter gene assay; format: cell-based
T4 sequence (P03372 whole entry): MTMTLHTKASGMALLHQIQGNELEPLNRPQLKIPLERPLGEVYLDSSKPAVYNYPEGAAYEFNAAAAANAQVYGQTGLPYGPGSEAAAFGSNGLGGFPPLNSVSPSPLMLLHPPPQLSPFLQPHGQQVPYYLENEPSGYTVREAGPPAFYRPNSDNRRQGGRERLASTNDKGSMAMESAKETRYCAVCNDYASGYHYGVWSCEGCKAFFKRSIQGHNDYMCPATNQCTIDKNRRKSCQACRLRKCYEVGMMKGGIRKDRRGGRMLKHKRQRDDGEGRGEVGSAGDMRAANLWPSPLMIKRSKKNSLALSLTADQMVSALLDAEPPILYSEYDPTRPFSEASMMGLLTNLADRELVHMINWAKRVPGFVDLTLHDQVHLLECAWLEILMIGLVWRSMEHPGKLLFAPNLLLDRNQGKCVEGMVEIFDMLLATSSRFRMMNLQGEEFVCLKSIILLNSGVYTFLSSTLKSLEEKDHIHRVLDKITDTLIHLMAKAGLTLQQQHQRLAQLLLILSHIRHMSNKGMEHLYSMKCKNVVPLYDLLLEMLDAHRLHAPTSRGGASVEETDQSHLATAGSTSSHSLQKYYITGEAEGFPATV

[7] = system: DU-145; assay: Cytotoxicity against human DU145 cells by MTT assay; format: functional, cell-based
Outline: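 DU145 prostate carcinoma cell growth measured by MTT proliferation assay; HDAC inhibitor MS-275 as positive control.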

[8] = target: T5, Histone-lysine N-methyltransferase SETD7 (Homo sapiens, UniProt Q8WTS6); assay: Inhibition of Set7/9 lysine methyltransferase
T5 sequence (Q8WTS6 whole entry): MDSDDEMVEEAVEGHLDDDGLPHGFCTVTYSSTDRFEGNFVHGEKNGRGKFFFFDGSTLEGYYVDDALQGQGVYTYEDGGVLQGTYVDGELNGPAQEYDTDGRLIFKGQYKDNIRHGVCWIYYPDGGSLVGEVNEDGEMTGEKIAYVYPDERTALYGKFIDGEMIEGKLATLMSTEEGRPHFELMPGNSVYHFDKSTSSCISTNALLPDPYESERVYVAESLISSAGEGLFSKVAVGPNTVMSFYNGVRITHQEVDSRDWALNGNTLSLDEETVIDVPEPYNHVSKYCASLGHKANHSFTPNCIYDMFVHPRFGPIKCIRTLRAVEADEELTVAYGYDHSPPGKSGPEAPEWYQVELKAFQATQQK

Protein arginine N-methyltransferase 1, sequence (Q99873 whole entry): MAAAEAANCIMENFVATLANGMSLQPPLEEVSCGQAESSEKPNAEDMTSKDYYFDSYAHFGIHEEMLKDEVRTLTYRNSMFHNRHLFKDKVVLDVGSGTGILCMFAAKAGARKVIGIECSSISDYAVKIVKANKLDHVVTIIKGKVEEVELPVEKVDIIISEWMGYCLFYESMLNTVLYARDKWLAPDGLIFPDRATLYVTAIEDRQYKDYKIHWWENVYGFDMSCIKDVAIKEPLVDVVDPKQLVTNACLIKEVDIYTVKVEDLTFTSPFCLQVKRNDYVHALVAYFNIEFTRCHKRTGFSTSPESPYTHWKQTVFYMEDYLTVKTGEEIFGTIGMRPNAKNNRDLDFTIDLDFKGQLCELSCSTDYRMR

SMILES | IC50 [5] [µM] | also measured
COc1ccccc1CNC(=O)c1cc(C(F)(F)F)nn1-c1csc(CNC(=O)[C@H](C)N)c1 | 0.06 | IC50 [1]: > 10 µM; IC50 [2]: > 100 µM; IC50 [3]: > 10 µM; Activity [4]: inactive; IC50 [6]: > 10 µM; IC50 [7]: 18 µM; IC50 [8]: > 100 µM
C[C@H](N)C(=O)NCc1cc(-n2nc(C(F)(F)F)cc2C(=O)NCc2ccccc2)cs1 | 0.22 | –
COc1cccc(CNC(=O)c2cc(C(F)(F)F)nn2-c2csc(CNC(=O)[C@H](C)N)c2)c1 | 0.37 | –
C[C@H](N)C(=O)NCc1cc(-n2nc(C(F)(F)F)cc2C(=O)NCc2ccccc2F)cs1 | 0.79 | –
COc1ccccc1CNC(=O)c1cc(C(F)(F)F)nn1-c1cccc2cc(CNC(=O)[C@H](C)N)oc12 | > 10 | –
COc1ccccc1CNC(=O)c1cc(C(F)(F)F)nn1-c1cccc(CNC(=O)[C@H](C)N)c1 | 0.06 | IC50 [1]: > 10 µM; IC50 [3]: > 10 µM; IC50 [6]: > 10 µM; IC50 [7]: 18 µM
Cc1ccccc1CNC(=O)c1cc(C(F)(F)F)nn1-c1csc(CNC(=O)[C@H](C)N)c1 | 0.26 | –
CC(C)Oc1ccccc1CNC(=O)c1cc(C(F)(F)F)nn1-c1ccc(CNC(=O)[C@H](C)N)s1 | 2.92 | –
Nc1ccccc1NC(=O)c1ccc(CNC(=O)OCc2cccnc2)cc1 [ENTINOSTAT] | – | IC50 [7]: 2 µM
COc1ccccc1CNC(=O)c1cc(C(F)(F)F)nn1-c1cccc(CNC(=O)[C@H](C)N)n1 | 3.05 | –
C[C@H](N)C(=O)NCc1ccc(-n2nc(C(F)(F)F)cc2C(=O)NCc2ccccn2)s1 | 3.35 | –
COc1ccccc1CNC(=O)c1cc(C(F)(F)F)nn1-c1cc(CNC(=O)[C@H](C)N)ccn1 | 4.2 | –
COc1ccccc1CNC(=O)c1cc(C(F)(F)F)nn1-c1ccc(CNC(=O)[C@H](C)N)s1 | 0.3 | –
C[C@H](N)C(=O)NCc1ccc(-n2nc(C(F)(F)F)cc2C(=O)NCc2ccccc2F)s1 | 2.31 | –
C[C@H](N)C(=O)NCc1ccc(-n2nc(C(F)(F)F)cc2C(=O)NCc2ccccc2)s1 | 0.23 | –
C[C@H](N)C(=O)NCc1ccc(-n2nc(C(F)(F)F)cc2C(=O)NCc2ccccc2C(F)(F)F)s1 | 4.48 | –
COc1ccccc1CNC(=O)c1cc(C(F)(F)F)nn1-c1cccc2c1CN(CNC(=O)[C@H](C)N)C2 | > 10 | –
COc1ccccc1CNC(=O)c1cc(C(F)(F)F)nn1-c1nc(CNC(=O)[C@H](C)N)cs1 | 2.2 | –
COC(=O)c1ccccc1CNC(=O)c1cc(C(F)(F)F)nn1-c1csc(CNC(=O)[C@H](C)N)c1 | 0.77 | –
CC/C(=C(\c1ccccc1)c1ccc(OCCN(C)C)cc1)c1ccccc1 [TAMOXIFEN] | – | IC50 [1]: 1 µM
